# Compound activity (PubChem BioAssay)
# Sampled rows, rich in hits. Any-hit rate of the full collection: about 2.9%.
# RanGTP-Imp inh – inhibitors of RanGTP-importin-beta interaction, primary screen, biochemical, FRET, CFP-Ran, YFP-importin-beta, homogeneous. AID 2216. 1.1% of 300,000 active. cell-free CFP-Ran/YFP-importin-beta FRET ratio. inhibition, % (test concentration not listed);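 active = more than half of the replicate wells show a fall in the fluorescence ratio signal beyond about 16%, limit read from the data, passing the limit was not always enough; inconclusive = exactly half of the replicate wells pass the set limit; inactive = fewer than half of replicates pass the limit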;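 note: 0% = DMSO wells and 100% = Ran loaded with GDP instead of GTP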
# AI-2 QS modul – modulators of Vibrio harveyi AI-2 quorum sensing system | Vibrio harveyi JMH597 AI-2 luminescence/OD600 ratio, 9 h; hits give low values; strain lacks LuxN and CqsS sensors; 0 = neutral-control median | activity change, % at 7.5 µM | 0.4% of 300,000 active; in the data active = activity change below about -75%, passing the limit was not always enough; inconclusive = no clear call, values can overlap the other calls;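 note: luminescence divided by OD600 gain over 9 h not by final OD600 alone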
# KLK7 zymogen act – activates the human kallikrein-7 zymogen; purified proKLK7, EDANS-DABCYL substrate fluorescence; 100% is mature enzyme control, 0% vehicle; 0.9% of 370,000 active; activation, % at 7 µM; AID 652039;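 active = activation above the mean of all tested compounds plus 3 SD, computed per campaign excluding outliers beyond control limits, cut at about 13% in these data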
# Wee1 stabilizer – inhibitors of human Wee1 degradation; P30291; HeLa Luc-Wee1K328M stability, luciferase luminescence; 100% = proteasome inhibitor MG132 effect; reporter increase, % at 5 µM; 1.2% of 220,000 active;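 active = activation above the mean of all tested compounds plus 3 SD, set per screening run, cut at about 8.8% in these data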;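 note: cells exposed to compound for 20 h before luminescence read; 0% = DMSO alone and 100% = MG132 at 30 µM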
# Target sequence (P30291 whole entry K328M): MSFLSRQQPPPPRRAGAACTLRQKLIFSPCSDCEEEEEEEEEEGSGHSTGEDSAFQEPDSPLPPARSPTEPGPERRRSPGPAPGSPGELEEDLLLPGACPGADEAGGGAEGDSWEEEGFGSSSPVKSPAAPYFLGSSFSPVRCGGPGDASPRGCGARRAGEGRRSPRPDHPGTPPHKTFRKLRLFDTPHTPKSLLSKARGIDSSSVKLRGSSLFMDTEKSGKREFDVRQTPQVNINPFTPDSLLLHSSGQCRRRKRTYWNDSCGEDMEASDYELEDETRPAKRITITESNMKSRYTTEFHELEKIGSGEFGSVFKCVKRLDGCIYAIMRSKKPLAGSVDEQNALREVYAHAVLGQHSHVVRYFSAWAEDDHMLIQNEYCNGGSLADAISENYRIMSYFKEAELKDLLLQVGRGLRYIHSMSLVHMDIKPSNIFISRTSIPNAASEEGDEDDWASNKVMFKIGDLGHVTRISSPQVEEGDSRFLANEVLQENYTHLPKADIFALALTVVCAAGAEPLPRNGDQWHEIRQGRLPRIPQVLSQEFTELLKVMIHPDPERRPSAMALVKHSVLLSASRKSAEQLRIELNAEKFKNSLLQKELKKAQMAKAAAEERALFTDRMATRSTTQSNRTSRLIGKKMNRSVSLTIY
# Runt-CBFb FRET – inhibitors of human RUNX1 Runt domain binding to CBFb; Q01196+Q13951; Cerulean-Runt/Venus-CBFb FRET ratio 530/480, 1 h; inhibition, % at 20 µM; 0.46% of 220,000 active;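 active = inhibition over about 50% at 20 µM in the single-dose screen, limit read from the data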;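 note: 0% = DMSO wells and 100% = excess unlabeled CBFb competitor control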
#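 Reagent – Venus-CBFb binding partner, 100 nM · Assay system – Cerulean-tagged RUNX1 Runt domain (FRET donor) fusion protein · Input – 100 nM per protein · Incubation – two 1 h room-temperature incubations shielded from light · Measured by – FRET fluorescence · Medium – Tris buffer pH 7.5 with salts and BSA · Benchmarks – unlabeled CBFb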
# Runt-SMMHC FRET – blocks binding of human RUNX1 Runt domain to CBFb-SMMHC | Cerulean-Runt/Venus-CBFb-SMMHC FRET ratio 530/480, 1 h | inhibition, % at 20 µM | Q01196+Q13951 | 0.74% of 220,000 active;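 active = mean inhibition across duplicate retests at 20 µM reaching about 50%, limit read from the data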;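 note: 0% = DMSO wells and 100% = wells with excess untagged CBFb-SMMHC; inhibitors lower the FRET ratio by blocking Runt binding to CBFb-SMMHC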
# The depositor's hits bear a star; ? = inconclusive; nt = no result given.
SMILES,RanGTP-Imp inh,AI-2 QS modul,KLK7 zymogen act,Wee1 stabilizer,Runt-CBFb FRET,Runt-SMMHC FRET
CCCCn1nc(NC(=O)COC)c2cc3ccc(C)cc3nc21,4.7,-1.5,nt,nt,nt,nt
C/C(=N\NC(=O)C(C)Sc1ccccc1)c1ccc([N+](=O)[O-])cc1 (configuration not stated),-0.9,-0.6,0.4,nt,nt,nt
CC(=O)Cc1nsc(NC(=O)c2ccc(-c3cc(C(F)(F)F)ccc3Cl)o2)n1,1.1,17.8,0.5,1.4,-3.2,3.1
CC(=O)C1=C(O)C(=O)N(c2ccc(C(=O)O)cc2)C1c1ccccc1 (configuration not stated),-5.1,9.5,0.9,9.2*,-0.9,-4.8
CCOC(=O)C1=C(CSc2nc(CC)c(C)cc2C#N)OC(N)=C(C#N)C1c1ccccc1 (configuration not stated),21.8*,31.0,9.6,2.8,24.8,44.7
CC1(C)Cc2c(sc(NC(=O)C(=O)N3CCOCC3)c2C(N)=O)CO1,2.9,-5.0,0.2,nt,nt,nt
O=C(Nc1cccc(C(F)(F)F)c1)c1cc2c(s1)-c1ccccc1OC2,40.6*,10.5,-2.4,-1.3,45.4,87.0*
CCN(CC)CCCN1C=C2C(=O)C(C)(OC(=O)CCc3ccccc3)C(=O)C=C2C=C1c1ccc(C#N)cc1 (configuration not stated),0.4,46.3,nt,nt,36.0,50.9*
CCN1CCN(CCCNC(=O)c2cc3cc4ccc(OC)cc4nc3o2)CC1,-2.8,6.4,nt,-3.6,-3.1,1.8
CC1=NN2C(=N)/C(=C\c3cc(C)n(-c4ccccc4)c3C)C(=O)N=C2S1,39.4*,9.1,0.9,-2.0,-7.3,4.3
Cc1c(NC(=O)COC(=O)c2cccc(F)c2)c(=O)n(-c2ccccc2)n1C,nt,nt,0.6,nt,nt,nt
N#CC1=C(N)SC(N)=C(C#N)C1c1ccc(C(F)(F)F)cc1,23.9*,12.8,nt,-1.0,37.6,40.8
COc1ccc2c(c1)CCCC21NC(=O)N(CC(=O)c2cc(F)ccc2F)C1=O (configuration not stated),nt,nt,-0.2,nt,nt,nt
CCCCCCNc1c([N+](=O)[O-])c(=O)sc2ccccc12,147.2*,18.6,0.3,-2.2,0.4,-4.3
O=C(COc1ccccc1)Nc1nnc(-c2ccc(Cl)cc2)o1,4.5,-89.6*,-0.1,nt,nt,nt
Cc1ccc(-c2nc3c(C)cc(Br)cn3c2Cc2ccccc2C(F)(F)F)cc1,nt,nt,0.5,nt,nt,nt
CC1(C)CC(=O)C2=C(C1)OC1=C(C(=O)CC(C)(C)C1)C2c1ccc(O)cc1O,92.5*,27.3,-27.9,-0.8,6.4,42.0
COCc1cc(=O)[nH]c(/N=C(\N)Nc2cccc(Cl)c2)n1,-3.0,15.9,-0.4,1.1,0.1,2.2
O=c1c2ccccc2n(CC(O)CN2CCOCC2)c2ccccc12 (configuration not stated),79.5*,18.7,5.9,nt,nt,nt
CCc1c(C)c(C#N)c2nc3ccccc3n2c1Cl,20.6*,-2.7,nt,-0.2,-10.2,-31.1
COC(=O)c1c(/N=C/N(C)C)sc2c1CCN(c1ncc(C(F)(F)F)cc1Cl)C2,9.2,25.5,1.9,-4.5,5.2,57.8*
O=C(COc1ccc(Cl)cc1)Nc1nnc(-c2ccc3c(c2)CCCC3)o1,-0.1,17.8,1.0,3.9,0.2,-5.8
Cc1cc(N2CCOCC2)n2cc(-c3ccccc3)nc2n1,-2.8,14.1,0.8,0.2,1.1,-1.5
COc1cccc(C(=O)Nc2sc3c(c2C#N)CCN(C(C)=O)C3)c1,nt,31.2,0.0,5.0,21.2,51.1*
O=C(CCc1ccc(O)c(O)c1)NNC(=S)Nc1ccc(Br)cc1Cl,-0.5,6.7,-0.5,-1.6,6.2,-1.1
SMILES,RanGTP-Imp inh,AI-2 QS modul,KLK7 zymogen act,Wee1 stabilizer,Runt-CBFb FRET,Runt-SMMHC FRET
Cc1cccc(Nc2nc(-c3cccs3)cs2)n1,-1.0,6.2,1.5,18.3*,1.8,1.4
Clc1ccc(OCc2cn3cccnc3n2)c2ncccc12,4.1,15.4,1.6,10.6*,1.3,4.1
COc1ccc(NC(=O)c2cc(F)c(F)cc2Cl)cc1Cl,3.0,10.3,-0.1,9.1*,3.1,3.8
Cc1ccc(Sc2ncccc2C(=O)O)c(C)c1,1.7,-87.6*,0.4,-1.8,-1.0,-1.8
Cc1cc([N+](=O)[O-])nn1CC(=O)N1c2ccccc2CC1C (configuration not stated),-3.0,1.9,0.3,-2.2,-0.9,4.6
CC(=O)Nc1nc(-c2ccc([N+](=O)[O-])cc2)cs1,3.2,17.5,-0.1,0.6,0.5,-1.4
CCOc1ccc(CN2CCN(Cc3nc4c(s3)CCCC4)CC2CCO)cc1 (configuration not stated),-2.3,22.1,-0.7,2.1,-2.1,2.1
c1ccc(Nc2nc(-c3cccs3)cs2)nc1,1.5,1.1,-0.6,9.8*,0.2,-0.7
COc1ccccc1NC(=O)c1ccc([N+](=O)[O-])o1,4.4,-87.3*,-0.3,nt,nt,nt
c1cc2c3c(cccc3c1)C(N1CCN(C3=Nc4cccc5cccc3c45)CC1)=N2,nt,nt,nt,0.3,nt,nt
COc1ccc(C2=C/C(=C\c3ccccc3OC(C)=O)C(=O)O2)cc1,35.4*,15.1,0.2,nt,nt,nt
COc1ccc(C2C(C#N)=C(N)Oc3c2sc2nc(C)cc(C)c32)cc1 (configuration not stated),2.4,-2.0,-0.9,10.4*,-8.2,-18.2
O=C(/C=C/c1ccco1)NC(=S)Nc1ccccc1,0.4,-77.3*,0.0,nt,nt,nt
N#Cc1c(-c2ccccc2Cl)c2c([nH]c1=O)-c1ccccc1OC2,131.0*,18.8,9.6,1.6,94.8*,81.6*
COc1ccc(Cn2c(O)c(C=Nc3ccccc3C(=O)O)c3ccccc3c2=O)cc1,5.7,15.1,-1.1,5.3,2.5,3.0
CC1(C)CC(=O)C=C(NCc2ccco2)C1,2.1,17.5,0.2,-0.1,-1.8,-1.0
N#Cc1cc(Cl)c(N2CCOCC2)cc1C#N,4.4,8.5,-0.1,1.6,0.5,-2.8
CCOC(=O)C(C)Sc1nc(-c2ccco2)cc(C(F)(F)F)c1C#N (configuration not stated),2.9,8.7,-5.8,9.9*,0.4,3.6
O=C(C1CCCN(Cc2ccccc2F)C1)N1CCCCC1 (configuration not stated),-2.6,3.5,0.6,nt,nt,nt
N#C/C(=C\c1c(N2CCOCC2)nc2ccccn2c1=O)C(=O)NC1CCS(=O)(=O)C1 (configuration not stated),3.2,18.1,5.9,1.1,9.5,81.7*
O=C(N/N=C/c1ccc([N+](=O)[O-])s1)c1ccccc1Br,-0.2,nt,-0.2,1.7,nt,0.8
CCC(C)(C)n1nnnc1C(c1cc2cc3c(cc2[nH]c1=O)OCO3)N1CCN(C)CC1 (configuration not stated),3.2,4.2,10.2,-1.0,40.3,65.8*
